According to ChEMBL document CHEMBL1141261, “Eremophilane sesquiterpenes from Ligularia macrophylla” (J Nat Prod, 2007):
≈ marks a conversion by molar mass, not a printed value.

Legend:
[1] = tested on: MCF7; test: Cytotoxicity against human MCF7 cells; assay type: functional, cell-based
In short: (§1)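 Test samples were dissolved in DMSO and diluted into culture medium to a final DMSO level of ≤1% (v/v). Human lung carcinoma A-549 and breast adenocarcinoma MCF-7 lines were used. Cell culture and the remaining steps followed an earlier published protocol.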

[2] = tested on: A549; test: Cytotoxicity against human A549 cells; assay type: functional, cell-based; in short: as §1

Compound	EC50 [1]	EC50 [2]
C/C=C(/C)C(=O)O[C@H]1c2c(C)coc2C[C@H]2C(=O)CC[C@H](C)[C@]21C	≥ 20 µg/mL	≥ 20 µg/mL
C/C=C(/CO)C(=O)O[C@@H]1c2c(C)coc2C[C@@]23O[C@@H]2CC[C@H](C)[C@@]13C	17.3 µg/mL (≈ 49.9 µM)	> 20 µg/mL
Cc1coc2c1[C@@H](O)[C@]1(C)[C@@H](C)CC[C@@H]3O[C@@]31C2	≥ 20 µg/mL	≥ 20 µg/mL
Cc1cc2c(C)coc2c2c1CCCC2C (stereo not drawn) [FARFUGIN A]	13.6 µg/mL (≈ 63.5 µM)	10.9 µg/mL (≈ 50.9 µM)
CC(C=O)C1=C[C@@]2(C)C(=CC1=O)[C@H](O)CC[C@@H]2C (mixture of isomers)	> 20 µg/mL	18.4 µg/mL
Cc1cc2c(C)coc2cc1[C@H](C)CCC=O	> 20 µg/mL	10 µg/mL (≈ 43.4 µM)
Cc1coc2cc3c(c(C)c12)[C@@H](C)CC[C@@H]3O	15.2 µg/mL (≈ 66 µM)	13.8 µg/mL (≈ 59.9 µM)
C/C=C(/C)C(=O)O[C@@H]1c2c(C)coc2C[C@]23O[C@H]2CC[C@H](C)[C@@]13C	> 20 µg/mL	9.4 µg/mL (≈ 28.4 µM)
Cc1coc2cc3c(c(C)c12)[C@@H](C)CCC3=O	15.2 µg/mL (≈ 66.6 µM)	11.9 µg/mL (≈ 52.1 µM)
